Data set [1] in a line: Kinetic solubility of the compound in pH 6.5 phosphate buffer after 30 mins by nephelometry. The class given is physicochemical. The conditions noted are these: pH 6.5, 0.5 h.
Data set [2] has as its system Salmonella typhimurium. The data set is described as follows: Mutagenicity in Salmonella typhimurium TA98 assessed as increase in number of revertant colonies at 1250 to 5000 ug/ml in absence of ariclor-induced rat liver S9 fraction by Ames test relative to control. Particulars: salmonella enterica subsp. enterica serovar typhimurium. The class given is toxicity. The method, boiled down: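 Ames plate incorporation test run in two independent experiments across five Salmonella strains, with and without metabolic activation. Revertant colonies were counted per plate and compared with concurrent vehicle controls. A reproducible increase of ≥2-fold in revertant colony number over vehicle control was scored as evidence of mutagenicity.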
In general terms: In the Ames test, an excess of revertant colonies over the control signals mutagenicity.

A short description of data set [3]: Partition coefficient, logD of compound at pH 7.4 by HPLC analysis. The class given is physicochemical. The conditions noted are these: octanol/water. The method, boiled down:
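logD at pH 7.4 measured by HPLC.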

Data set [4] is described as follows: Kinetic solubility of the compound in pH 2 HCl after 30 mins by nephelometry. The class given is physicochemical. Particulars: buffer, pH 2, 0.5 h.
Data set [5] is described as follows: Cytotoxicity against human HepG2 cells after 72 hrs by CyQuant-Direct reagent based fluorescence assay. The class given is cell-based.

Data on 11 molecules can be found in ChEMBL document CHEMBL4014337, “Antimalarial Inhibitors Targeting Serine Hydroxymethyltransferase (SHMT) with in Vivo Efficacy and Analysis of their Binding Mode Based on X-ray Cocrystal Structures” (J Med Chem, 2017).

By logD is commonly meant the decadic logarithm of the distribution of all forms, ionised or not, between an organic phase and buffer at a given pH. Broadly, the IC20 is the concentration at which the effect reaches the 20% level. A low value points to an effect from little substance.

The structures appear in SMILES notation.

Turning to `Cc1[nH]nc2c1C(c1cc(F)cc(-c3cccc(C(=O)O)c3)c1)(C(C)C)C(C#N)=C(N)O2` (racemic), the Kinetic_solubility result in data set [1] and in data set [4] was “Soluble” in each case. Besides, the “fold change (FC)” value in data set [2] was “>= 2”. Moreover, the logD in data set [3] is 1.5.
In the case of `Cc1[nH]nc2c1C(c1cc(F)cc(N3CCOCC3)c1)(C(C)C)C(C#N)=C(N)O2` (racemic), the Kinetic_solubility entry in data set [1] and in data set [4] was “Soluble” each time.
Take `Cc1[nH]nc2c1C(c1cc(N3CCC(C(=O)O)CC3)cc(C(F)(F)F)c1)(C(C)C)C(C#N)=C(N)O2` (racemic): the Kinetic_solubility result in data set [1] and in data set [4] was “Soluble” each time. Besides, in data set [3], the logD turned out to be 1.6.
As to `Cc1[nH]nc2c1C(c1cc(N3CCS(=O)(=O)CC3)cc(C(F)(F)F)c1)(C(C)C)C(C#N)=C(N)O2` (racemic), the Kinetic_solubility result in data set [1] and in data set [4] was “Soluble” each time.
In turn, `Cc1[nH]nc2c1C(c1cc(-c3cccnc3)cc(C(F)(F)F)c1)(C(C)C)C(C#N)=C(N)O2` (racemic) returned an IC20 at 72 h in data set [5] of 18.9 µM.
`COc1ccc(-c2cc(C(F)(F)F)cc(C3(C(C)C)C(C#N)=C(N)Oc4n[nH]c(C)c43)c2)cc1C(=O)O` (racemic): the Kinetic_solubility result in data set [1] and in data set [4] was “Soluble” in each case. The logD in data set [3] was found to be 1.7.
For `Cc1[nH]nc2c1C(c1cc(F)cc(N3CCC(C(=O)O)CC3)c1)(C(C)C)C(C#N)=C(N)O2` (racemic), the logD in data set [3] amounted to 1.2.
As for `Cc1[nH]nc2c1C(c1cc(-c3cccc(C(=O)O)c3)cc(C(F)(F)F)c1)(C(C)C)C(C#N)=C(N)O2` (racemic), the logD in data set [3] amounted to 1.8.
In the case of `Cc1[nH]nc2c1C(c1cc(N3CC4CCCC4C3)cc(C(F)(F)F)c1)(C(C)C)C(C#N)=C(N)O2` (racemic), the Kinetic_solubility entry in data set [1] and in data set [4] was “Soluble” each time.
In data set [3], `Cc1[nH]nc2c1C(c1cc(C#N)cc(-c3cccc(C(=O)O)c3)c1)(C(C)C)C(C#N)=C(N)O2` (racemic) yielded a logD of 1.4.
On to `Cc1[nH]nc2c1C(c1cc(F)cc(-c3ccncc3)c1)(C(C)C)C(C#N)=C(N)O2` (racemic), for which the Kinetic_solubility result in data set [1] and in data set [4] was “Soluble” each time.
